Screens as filed in PubChem.
PGC1a Ac signal: raises PGC1a acetylation signal in U2OS cells; U2OS PGC1a acetylation AlphaScreen, overnight; activation, % at 15.6 µM; actives 0.21% (n = 350,000); AID 651723;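 active = every replicate reaching activation of at least 50%, whatever the mean replicate activation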;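 also: hits raise the AlphaScreen acetylation signal above neutral controls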
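Test system: U2OS cells expressing flag-PGC1a plus GCN5; Amount: 7000 U2OS cells per well; Compound: single test concentration per compound; Incubation: compound overnight at 37 °C, each detection step 1 h RT; Signal: AlphaScreen lysate read.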
The depositor's hits bear a star. Not all results are given here.

SMILES	PGC1a Ac signal
COc1ccc(C(=O)OCC(=O)NCc2ccc3c(c2)OCO3)cc1[N+](=O)[O-]	-46
Cc1cnc(NC(=O)c2nn(C)cc2[N+](=O)[O-])s1	131*
N#C/C(=C/c1ccc(N2CCCCCC2)o1)c1ccc(F)cc1	91*
CCOc1ccc(S(=O)(=O)N(C)c2ccc(OCC(=O)N3c4ccc(C)cc4C4CN(C)CCC43)cc2)cc1 (stereo unspecified)	-75
COCC(=O)N1CC(=O)N2[C@@H](CO)[C@H](c3ccc(-c4ccncc4)cc3)[C@@H]2C1	-102
CC(C)c1ccc(NC(=O)c2n[nH]c(=O)c3ccccc23)cc1	-108
O=[N+]([O-])c1cc(-c2ncccn2)c([N+](=O)[O-])s1	-61
CCC(=O)Nc1cccc(C(=O)/C=C/c2ccccc2)c1	-41
CCOc1ccc2nnc(-c3ccc(Br)cc3)n2n1	52*
C[C@@H]1CCCCO[C@H](CN(C)Cc2ccc(Cl)c(Cl)c2)[C@H](C)CN([C@@H](C)CO)C(=O)c2cc(NC(=O)Nc3ccc(F)cc3)ccc2O1	-43
O=C(N/N=C/c1ccc2c(c1)OCO2)c1cc(-c2ccc(F)cc2)nc2ccccc12	-49
Nc1ccccc1-c1ccn[nH]1	-41
CCOC(=O)N1CCC(N(CCN(C)C)C(=S)Nc2cccc(OC)c2)CC1	-45
CC(C)Oc1ccc2nnnn2n1	-49
COc1ccccc1C(=O)Nc1ccc2c(c1)nc(CCNC(=O)c1ccco1)n2C	115*
O=c1oc(-c2ccccc2)cc(Cl)c1Cl	115*
C#CC(=O)N(c1ccc(OC)c(OC)c1)C(C(=O)NC1CCCC1)c1cccs1 (stereo unspecified)	-103
CCCCSc1ccc(NC(=O)c2cccnc2)cc1	70*
CC1CCCC(C)N1C(=S)NCc1ccco1 (stereo unspecified)	-47
CC(C)(C)c1ccc(OCCSc2nc3ccccc3n2CC(=O)O)cc1	-41
O=C(NNS(=O)(=O)c1ccc(F)cc1)c1ccc(S(=O)(=O)N2CCCCC2)cc1	-41
C[C@H](CO)N1C[C@H](C)[C@H](CN(C)S(=O)(=O)c2ccc(F)cc2)Oc2ncc(-c3cccc(C(=O)N(C)C)c3)cc2C1=O	-48
O=C(Nc1ccc(OC(=O)c2ccccc2)c(-c2nc3ccccc3s2)c1)c1ccccc1	106*
Cc1cccc(NS(=O)(=O)c2ccc(NC(=O)CN(c3cc([N+](=O)[O-])ccc3C)S(C)(=O)=O)cc2)c1	378*
COc1cccc(-c2ccc(C3[C@@H]4CN(Cc5cccc(F)c5)C[C@H]3N4)cc2)c1 (stereo partly specified)	-97
SMILES	PGC1a Ac signal
Cc1ccc(C)c(NC(=O)c2nnn(Cc3ccccc3)c2N)c1	-47
c1cc2c3c(cccc3c1)C(N1CCCCCC1)=N2	86*
CCOc1ccc(Nc2nc(NCc3ccco3)nc(N)c2[N+](=O)[O-])cc1	-72
COc1cccc(-c2csc(N3CCN(C(=S)Nc4ccccc4Cl)CC3)n2)c1	67*
NC(=O)c1ccc(NC(=O)C#Cc2ccccc2)cc1	203*
CC(C)OC(=O)c1c(F)c(F)c(N2CCOCC2)c(F)c1F	-57
C[C@@H]1CN([C@H](C)CO)C(=O)c2cc(-c3ccccc3)cnc2O[C@H]1CN(C)C(=O)Cc1ccccn1	-51
NC(=S)N/N=C/c1cccc(O)c1O	76*
O=C(NC1CCCCC1)C(c1ccc2ncccc2c1)N(Cc1ccc2c(c1)OCO2)C(=O)c1ccc2c(c1)OCCO2 (stereo unspecified)	-96
OCCN(Cc1ccccc1)CC1CCCCC1	-57
Cc1ccc(-c2nc(NC(=O)c3nn(C)cc3[N+](=O)[O-])sc2C)cc1	-96
Cc1ccc(-c2n[nH]c(=S)n2/N=C/c2cccn2C)cc1	-50
Cc1ccc(OC[C@H](O)[C@H](C)NC(C)C)c2c1CCC2	-45
CC(C)c1ccc(-c2nnn(CC(=O)N3CCCCC3)n2)cc1	-40
CCN1CCN(Cc2ccc(NC(=O)c3ccc(C)c(NC(=O)c4cncc(-c5cccs5)c4)c3)cc2C(F)(F)F)CC1	-69
COc1ccccc1C#Cc1ccc2c(c1)O[C@@H](CN(C)Cc1cccnc1)[C@H](C)CN([C@H](C)CO)S2(=O)=O	-43
COc1cccc(CN2C[C@@H]3N[C@H](C2)C3c2ccc(-c3ccccc3F)cc2)c1 (stereo partly specified)	108*
CCCC(=O)C1=C(O)C(C(=O)OC)C(C)(C)CC1=Nc1ccc(OC)cc1 (stereo unspecified)	-46
CCOC(=O)c1ccc(NC(=O)CCS(=O)(=O)c2ccc(Br)s2)cc1	50*
Cc1nnc(-c2ccccc2)c(=O)n1/N=C/c1c(O)ccc2ccccc12	-64
